The values below come from ChEMBL document CHEMBL1152508, “Interaction of drug based binuclear mixed-ligand complexes with DNA” (2009).

The structures appear in SMILES notation.

The test system of one test is Staphylococcus aureus. The experiment in a line: Antibacterial activity against Staphylococcus aureus after 24 hrs by twofold serial dilution method. Format: functional. Summed up: (§1)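 Bacteria activated by inoculation into luria broth for 24 h at 30 °C. Compounds dissolved in DMSO, then diluted in luria broth as twofold serial concentrations. Test cultures incubated 24 h at 37 °C. MIC taken as the lowest concentration giving complete inhibition of growth.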
`COc1ccc(/C=N/CC/N=C/c2ccc(OC)cc2)cc1` had an Activity of 1687 µM.
As for `C/C(=N/c1ccccc1/N=C(\C)c1ccccc1)c1ccccc1`, the Activity is 1760 µM.
`Nc1cccc2cccc(N)c12`: the Activity was determined as 3160 µM.
The same measure, in the same setting: next, `COc1ccc(/N=C(C)\C(C)=N\c2ccc(OC)cc2)cc1`: 1855 µM.
Same read-out and setting: next, `Nc1ccccc1N`: 5086 µM; `O=C(O)c1cn(C2CC2)c2cc(N3CCNCC3)c(F)cc2c1=O` [CIPROFLOXACIN]: 1.63 µM.
The same measure, in the same setting: next, `CCN1CCN(c2cc3c(cc2F)c(=O)c(C(=O)O)cn3C2CC2)CC1` [ENROFLOXACIN]: 1.95 µM; `NCCN` [ETHYLENEDIAMINE]: 8319 µM; `COc1c(N2CCNC(C)C2)c(F)cc2c(=O)c(C(=O)O)cn(C3CC3)c12` (stereo not given) [GATIFLOXACIN]: 5.06 µM.
`C[C@H]1COc2c(N3CCN(C)CC3)c(F)cc3c(=O)c(C(=O)O)cn1c23.C[C@H]1COc2c(N3CCN(C)CC3)c(F)cc3c(=O)c(C(=O)O)cn1c23.O` [LEVOFLOXACIN] returned an Activity of 1.66 µM.
In turn, `CCn1cc(C(=O)O)c(=O)c2cc(F)c(N3CCNCC3)cc21` [NORFLOXACIN] came in with an Activity of 2.5 µM.
In the case of `CC1COc2c(N3CCN(C)CC3)c(F)cc3c(=O)c(C(=O)O)cn1c23` (stereo not given) [OFLOXACIN], the Activity was 1.94 µM.
Same read-out and setting: next, `CCn1cc(C(=O)O)c(=O)c2cc(F)c(N3CCN(C)CC3)cc21` [PEFLOXACIN]: 2.1 µM; `C[C@@H]1CN(c2c(F)c(N)c3c(=O)c(C(=O)O)cn(C4CC4)c3c2F)C[C@H](C)N1` [SPARFLOXACIN]: 1.27 µM.

Another test concerns Escherichia coli. The experiment in a line: Antibacterial activity against Escherichia coli after 24 hrs by twofold serial dilution method. The class given is functional. A digest of the protocol:
as §1
The compound `COc1ccc(/C=N/CC/N=C/c2ccc(OC)cc2)cc1` registered an Activity of 2193 µM.
Same read-out and setting: next, `C/C(=N/c1ccccc1/N=C(\C)c1ccccc1)c1ccccc1`: 2080 µM; `Nc1cccc2cccc(N)c12`: 4108 µM.
On the same count and under the same terms, next, `COc1ccc(/N=C(C)\C(C)=N\c2ccc(OC)cc2)cc1`: 2361 µM; `Nc1ccccc1N`: 6473 µM.
Same read-out and setting: next, `O=C(O)c1cn(C2CC2)c2cc(N3CCNCC3)c(F)cc2c1=O` [CIPROFLOXACIN]: 1.36 µM.
`CCN1CCN(c2cc3c(cc2F)c(=O)c(C(=O)O)cn3C2CC2)CC1` [ENROFLOXACIN] displayed an Activity of 1.39 µM.
Consider `NCCN` [ETHYLENEDIAMINE], for which the Activity turned out to be 10815 µM.
Same read-out and setting: next, `COc1c(N2CCNC(C)C2)c(F)cc2c(=O)c(C(=O)O)cn(C3CC3)c12` (stereo not given) [GATIFLOXACIN]: 2.93 µM; `C[C@H]1COc2c(N3CCN(C)CC3)c(F)cc3c(=O)c(C(=O)O)cn1c23.C[C@H]1COc2c(N3CCN(C)CC3)c(F)cc3c(=O)c(C(=O)O)cn1c23.O` [LEVOFLOXACIN]: 0.97 µM.
On the same count and under the same terms, next, `CCn1cc(C(=O)O)c(=O)c2cc(F)c(N3CCNCC3)cc21` [NORFLOXACIN]: 2.82 µM; `CC1COc2c(N3CCN(C)CC3)c(F)cc3c(=O)c(C(=O)O)cn1c23` (stereo not given) [OFLOXACIN]: 1.38 µM; `CCn1cc(C(=O)O)c(=O)c2cc(F)c(N3CCN(C)CC3)cc21` [PEFLOXACIN]: 2.7 µM.
Still for that read-out and setting: next, `C[C@@H]1CN(c2c(F)c(N)c3c(=O)c(C(=O)O)cn(C4CC4)c3c2F)C[C@H](C)N1` [SPARFLOXACIN]: 1.27 µM.

The subject of a further test is Pseudomonas aeruginosa. The experiment in a line: Antibacterial activity against Pseudomonas aeruginosa after 24 hrs by twofold serial dilution method. Format: functional. Summed up:
as §1
As for `COc1ccc(/C=N/CC/N=C/c2ccc(OC)cc2)cc1`, the Activity came to 1855 µM.
The same measure, in the same setting: next, `C/C(=N/c1ccccc1/N=C(\C)c1ccccc1)c1ccccc1`: 1920 µM; `Nc1cccc2cccc(N)c12`: 3792 µM.
Same read-out and setting: next, `COc1ccc(/N=C(C)\C(C)=N\c2ccc(OC)cc2)cc1`: 2193 µM; `Nc1ccccc1N`: 6010 µM; `O=C(O)c1cn(C2CC2)c2cc(N3CCNCC3)c(F)cc2c1=O` [CIPROFLOXACIN]: 1.36 µM.
The same measure, in the same setting: next, `CCN1CCN(c2cc3c(cc2F)c(=O)c(C(=O)O)cn3C2CC2)CC1` [ENROFLOXACIN]: 1.39 µM; `NCCN` [ETHYLENEDIAMINE]: 10815 µM; `COc1c(N2CCNC(C)C2)c(F)cc2c(=O)c(C(=O)O)cn(C3CC3)c12` (stereo not given) [GATIFLOXACIN]: 1.01 µM.
Compound `C[C@H]1COc2c(N3CCN(C)CC3)c(F)cc3c(=O)c(C(=O)O)cn1c23.C[C@H]1COc2c(N3CCN(C)CC3)c(F)cc3c(=O)c(C(=O)O)cn1c23.O` [LEVOFLOXACIN] yielded an Activity of 1.66 µM.
Take `CCn1cc(C(=O)O)c(=O)c2cc(F)c(N3CCNCC3)cc21` [NORFLOXACIN]: the Activity turned out to be 3.76 µM.
The compound `CC1COc2c(N3CCN(C)CC3)c(F)cc3c(=O)c(C(=O)O)cn1c23` (stereo not given) [OFLOXACIN] yielded an Activity of 2.21 µM.
As to `CCn1cc(C(=O)O)c(=O)c2cc(F)c(N3CCN(C)CC3)cc21` [PEFLOXACIN], the Activity worked out at 5.7 µM.
For `C[C@@H]1CN(c2c(F)c(N)c3c(=O)c(C(=O)O)cn(C4CC4)c3c2F)C[C@H](C)N1` [SPARFLOXACIN], the Activity was 1.53 µM.

A further test has as its system Serratia marcescens. The experiment in a line: Antibacterial activity against Serratia marcescens after 24 hrs by twofold serial dilution method. Format: functional. A digest of the protocol: as §1
The compound `COc1ccc(/C=N/CC/N=C/c2ccc(OC)cc2)cc1` had an Activity of 1687 µM.
Same read-out and setting: next, `C/C(=N/c1ccccc1/N=C(\C)c1ccccc1)c1ccccc1`: 1760 µM; `Nc1cccc2cccc(N)c12`: 4108 µM; `COc1ccc(/N=C(C)\C(C)=N\c2ccc(OC)cc2)cc1`: 2024 µM.
The same measure, in the same setting: next, `Nc1ccccc1N`: 6010 µM.
Consider `O=C(O)c1cn(C2CC2)c2cc(N3CCNCC3)c(F)cc2c1=O` [CIPROFLOXACIN], for which the Activity came to 1.63 µM.
Still for that read-out and setting: next, `CCN1CCN(c2cc3c(cc2F)c(=O)c(C(=O)O)cn3C2CC2)CC1` [ENROFLOXACIN]: 1.67 µM; `NCCN` [ETHYLENEDIAMINE]: 9983 µM; `COc1c(N2CCNC(C)C2)c(F)cc2c(=O)c(C(=O)O)cn(C3CC3)c12` (stereo not given) [GATIFLOXACIN]: 2.93 µM.
The same measure, in the same setting: next, `C[C@H]1COc2c(N3CCN(C)CC3)c(F)cc3c(=O)c(C(=O)O)cn1c23.C[C@H]1COc2c(N3CCN(C)CC3)c(F)cc3c(=O)c(C(=O)O)cn1c23.O` [LEVOFLOXACIN]: 1.67 µM; `CCn1cc(C(=O)O)c(=O)c2cc(F)c(N3CCNCC3)cc21` [NORFLOXACIN]: 4.07 µM.
Same read-out and setting: next, `CC1COc2c(N3CCN(C)CC3)c(F)cc3c(=O)c(C(=O)O)cn1c23` (stereo not given) [OFLOXACIN]: 1.66 µM; `CCn1cc(C(=O)O)c(=O)c2cc(F)c(N3CCN(C)CC3)cc21` [PEFLOXACIN]: 5.1 µM.
`C[C@@H]1CN(c2c(F)c(N)c3c(=O)c(C(=O)O)cn(C4CC4)c3c2F)C[C@H](C)N1` [SPARFLOXACIN] gave an Activity of 1.53 µM.

The subject of the next test is Bacillus subtilis. The experiment in a line: Antibacterial activity against Bacillus subtilis after 24 hrs by twofold serial dilution method. The class given is functional. Summed up: as §1
As to `COc1ccc(/C=N/CC/N=C/c2ccc(OC)cc2)cc1`, the Activity worked out at 1518 µM.
The same measure, in the same setting: next, `C/C(=N/c1ccccc1/N=C(\C)c1ccccc1)c1ccccc1`: 1600 µM.
As to `Nc1cccc2cccc(N)c12`, the Activity worked out at 3476 µM.
The compound `COc1ccc(/N=C(C)\C(C)=N\c2ccc(OC)cc2)cc1` came in with an Activity of 1518 µM.
Same read-out and setting: next, `Nc1ccccc1N`: 5548 µM; `O=C(O)c1cn(C2CC2)c2cc(N3CCNCC3)c(F)cc2c1=O` [CIPROFLOXACIN]: 1.09 µM.
Still for that read-out and setting: next, `CCN1CCN(c2cc3c(cc2F)c(=O)c(C(=O)O)cn3C2CC2)CC1` [ENROFLOXACIN]: 3.9 µM; `NCCN` [ETHYLENEDIAMINE]: 9151 µM.
Still for that read-out and setting: next, `COc1c(N2CCNC(C)C2)c(F)cc2c(=O)c(C(=O)O)cn(C3CC3)c12` (stereo not given) [GATIFLOXACIN]: 4 µM.
`C[C@H]1COc2c(N3CCN(C)CC3)c(F)cc3c(=O)c(C(=O)O)cn1c23.C[C@H]1COc2c(N3CCN(C)CC3)c(F)cc3c(=O)c(C(=O)O)cn1c23.O` [LEVOFLOXACIN]: the Activity turned out to be 2.21 µM.
The same measure, in the same setting: next, `CCn1cc(C(=O)O)c(=O)c2cc(F)c(N3CCNCC3)cc21` [NORFLOXACIN]: 2.51 µM; `CC1COc2c(N3CCN(C)CC3)c(F)cc3c(=O)c(C(=O)O)cn1c23` (stereo not given) [OFLOXACIN]: 1.38 µM.
Same read-out and setting: next, `CCn1cc(C(=O)O)c(=O)c2cc(F)c(N3CCN(C)CC3)cc21` [PEFLOXACIN]: 2.4 µM.
As for `C[C@@H]1CN(c2c(F)c(N)c3c(=O)c(C(=O)O)cn(C4CC4)c3c2F)C[C@H](C)N1` [SPARFLOXACIN], the Activity was 2.04 µM.
